Laboratory results published in ChEMBL document CHEMBL1157166, “Synthesis, antimalarial activity, structure-activity relationship analysis of thieno-[3,2-b]benzothiazine S,S-dioxide analogs” (2008).

Tests used:
Type in all cases: functional
Plasmodium berghei [1] = assay: Antiparasitic activity against Plasmodium berghei ANKA infected BALB/c mice (Mus musculus) after 18 hrs as reduced hemoglobin proteolysis
Outline: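 Parasite extract: blood from P. berghei ANKA-infected mice (30–70% parasitemia); erythrocytes washed and lysed, then freed parasites freeze–thawed three times. Native mouse hemoglobin was incubated with extract, GSH and 0.2 M acetate buffer pH 5.4, with compound in DMSO, at 37 °C for 18 h. Leupeptin, pepstatin and chloroquine were references. Digestion was judged visually from the 14.4 kDa globin band on SDS–PAGE.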

Plasmodium berghei [2] = assay: Antiparasitic activity as survival days against chloroquine-sensitive Plasmodium berghei ANKA infected NIH mice (Mus musculus) at 20 mg/kg intraperitoneal dose
Outline: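 NIH mice (18–22 g) infected ip with 1 × 10⁷ P. berghei parasites; dosing started 2 h post-infection. Compound dissolved in DMSO (0.1 M stock), diluted in 2% Saline–Tween 20, given ip at 20 mg/kg once daily for 4 days. Chloroquine 25 mg/kg as positive control; saline-treated mice as untreated controls. Survival time after infection recorded versus control mice.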

Plasmodium berghei [3] = assay: Antiparasitic activity as reduced parasitaemia against chloroquine-sensitive Plasmodium berghei ANKA infected NIH mice (Mus musculus) at 20 mg/kg intraperitoneal dose at day 4; design: scale not given: the % may be the effect or the level left
Outline: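 Four-day suppressive test in NIH mice (18–22 g) infected ip with 1 × 10⁷ P. berghei. Dosing began 2 h post-infection: 20 mg/kg ip once daily for 4 days, from a 0.1 M DMSO stock diluted in 2% saline–Tween 20. Chloroquine at 25 mg/kg was the positive control. Day-4 parasitemia was read from Giemsa smears as a percentage versus saline-treated controls.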

[4] = molecular target: T1, Histidine-rich protein PFHRP-II (Plasmodium falciparum) (UniProt P05227); assay: Inhibition of beta-hematin formation using synthetic hemin chloride; design: concentration or dose not given beside the values; conditions: concentration not given here
T1 sequence (whole entry): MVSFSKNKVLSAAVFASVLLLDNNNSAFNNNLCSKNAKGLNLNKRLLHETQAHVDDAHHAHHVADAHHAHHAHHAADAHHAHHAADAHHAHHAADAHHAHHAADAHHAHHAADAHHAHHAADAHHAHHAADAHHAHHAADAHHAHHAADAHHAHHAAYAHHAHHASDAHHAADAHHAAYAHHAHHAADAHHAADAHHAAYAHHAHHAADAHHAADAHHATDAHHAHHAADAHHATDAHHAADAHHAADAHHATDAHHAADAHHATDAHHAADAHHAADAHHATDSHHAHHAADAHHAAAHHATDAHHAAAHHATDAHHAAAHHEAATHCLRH
Outline: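 Hemin chloride (4 mM in DMSO) was mixed in triplicate with compound in DMSO (50–5 mM as added); water or DMSO served as controls. Acetate buffer (0.2 M, pH 4.4) was added, then incubated at 37 °C for 48 h and centrifuged. The pellet was washed with DMSO, dissolved in 0.2 N NaOH and diluted 1:2 in 0.1 N NaOH. A405 was read and expressed as % inhibition of β-hematin formation.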

Structure (SMILES)	inhibition (INH) (Plasmodium berghei [1]) [%]	Survival (Plasmodium berghei [2]) [days]	Activity (Plasmodium berghei [3]) [%]	inhibition [4] [%]
CC(C)CC(=O)N[C@H](C(=O)N[C@H](C(=O)N[C@@H](CC(C)C)[C@@H](O)CC(=O)N[C@@H](C)C(=O)N[C@@H](CC(C)C)[C@@H](O)CC(=O)O)C(C)C)C(C)C [PEPSTATIN]	92.94	–	–	–
CCOC(=O)c1sc2c(c1N)S(=O)(=O)c1ccc(Cl)cc1N2c1ccc(C)cc1	64.98	10.8	15.7	< 5
CCOC(=O)c1sc2c(c1N)S(=O)(=O)c1cc(Cl)ccc1N2c1ccc(Cl)cc1	0	–	–	< 5
CCN(CC)CCCC(C)Nc1ccnc2cc(Cl)ccc12 (stereo not drawn) [CHLOROQUINE]	24.12	30	1.31	–
CCOC(=O)c1sc2c(c1N)S(=O)(=O)c1ccc(Cl)cc1N2c1ccccc1	78.17	13	9.75	< 5
CCOC(=O)c1sc2c(c1N)S(=O)(=O)c1ccc(Cl)cc1N2c1ccc(Cl)c(Cl)c1	<5	–	–	< 5
CCOC(=O)c1sc2c(c1N)S(=O)(=O)c1ccc(Cl)cc1N2c1ccccc1C	74.36	15.5	8.7	< 5
CCOC(=O)c1sc2c(c1N)S(=O)(=O)c1cc(Cl)ccc1N2c1cccc(Cl)c1	0	–	–	< 5
CCOC(=O)c1sc2c(c1N)S(=O)(=O)c1cc(Cl)ccc1N2c1cc(C)ccc1C	0	–	–	< 5
CCOC(=O)c1sc2c(c1N)S(=O)(=O)c1cc(Cl)ccc1N2c1ccccc1	0	–	–	< 5
CCOC(=O)c1sc2c(c1N)S(=O)(=O)c1ccc(Cl)cc1N2c1ccc(OC)cc1	37.01	11.6	11.21	< 5
CCOC(=O)c1sc2c(c1N)S(=O)(=O)c1ccc(Cl)cc1N2c1cc(C)ccc1C	76.81	11.42	9.4	< 5
CCOC(=O)c1sc2c(c1N)S(=O)(=O)c1ccc(Cl)cc1N2c1cccc(Cl)c1	0	–	–	< 5
CCOC(=O)c1sc2c(c1N)S(=O)(=O)c1ccc(Cl)cc1N2c1ccc(Cl)cc1	0	–	–	< 5
CCOC(=O)c1sc2c(c1N)S(=O)(=O)c1cc(Cl)ccc1N2c1ccc(OC)cc1	0	–	–	< 5
CCOC(=O)c1sc2c(c1N)S(=O)(=O)c1ccc(Cl)cc1N2c1cccc(OC)c1	55.96	12.16	11.6	< 5
CCOC(=O)c1sc2c(c1N)S(=O)(=O)c1cc(Cl)ccc1N2c1cccc(OC)c1	0	–	–	< 5
CCOC(=O)c1sc2c(c1N)S(=O)(=O)c1cc(Cl)ccc1N2c1ccc(C)cc1	0	–	–	< 5
CCOC(=O)c1sc2c(c1N)S(=O)(=O)c1cc(Cl)ccc1N2c1ccc(Cl)c(Cl)c1	0	–	–	< 5
CC(=O)N[C@@H](CC(C)C)C(=O)N[C@@H](CC(C)C)C(=O)N[C@H](C=O)CCCNC(=N)N [LEUPEPTIN]	89.06	–	–	–
CCOC(=O)c1sc2c(c1N)S(=O)(=O)c1cc(Cl)ccc1N2c1ccccc1C	0	–	–	< 5
